These results are taken from ChEMBL document CHEMBL1123881, “Synthesis and antiarrhythmic activity of new 3-[2-(omega-aminoalkoxy)phenoxy]-4-phenyl-3-buten-2-ones and related compounds” (J Med Chem, 1987).

Values after ≈ are worked out from the molar mass of the structure shown.

The subject of data set [1] is Rattus norvegicus. Description: The compound was tested for activity on heart rate in anesthetized rat when induced through portal vein (ipv) at dose of 1 mg/kg. It is filed as functional. A digest of the protocol:
(§1)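 Heart rate in anesthetized rats, given iv (femoral vein) or into the portal vein. Rate recorded a few seconds before drug administration.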

The test system of data set [2] is Mus musculus. The experiment in a line: Antiarrhythmic activity ( protection against aconitine induced ventricular tachycardia) in anesthetized mouse administered perorally. It counts as functional. Conditions: Heart, po. A digest of the protocol:
(§2)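 Albino CF1 mice of both sexes, 20-22 g, pentobarbital-anesthetized (60 mg/kg ip), lead II ECG. Dosing iv (caudal vein) 2 min or orally 60 min before aconitine infusion, 8 µg/mL at 0.32 mL/min for 3 min. ECG read every 10 s. Endpoint is time to initial arrhythmia and to ventricular tachycardia. Ten mice per dose; probit analysis.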

The subject of data set [3] is Canis familiaris. The experiment in a line: Antiarrhythmic activity ( protection against epinephrine induced ventricular fibrillation ) in post infarcted conscious dog administered iv. It is filed as functional. Conditions: Canis lupus familiaris, Heart.
Data set [4] is filed under the species Mus musculus. The experiment in a line: The compound was tested for effective concentration (intradermal injection) that caused local anesthesia in 50% of mice by tail-clip method. It counts as functional, organism-based. The method in brief:
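Tail-clip test in albino CF1 mice of both sexes, 18-20 g. Intradermal tail injection of 0.1 mL/mouse about 1 cm from the root.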

Data set [5] is filed under the species Oryctolagus cuniculus. Description: Tested in vitro for antiarrhythmic activity in isolated rabbit atria. It counts as functional. Conditions: Heart. The method in brief: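 Atria from New Zealand rabbits in oxygenated Ringer-Locke at 29 °C, paced with 10-ms, 10-V rectangular pulses at rising frequency to find the maximum driven frequency. This was remeasured before and 10, 15 and 20 min after drug addition. Dose-response curves on the same tissue, repeated 3-5 times. EC values by probit.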

Data set [6] relates to Rattus norvegicus. Description: The compound was tested for blood electrolyte K+ in rat serum when induced through femoral vein (iv) at dose of 5 mg/kg. It counts as functional. The method in brief: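 Sprague-Dawley rats of both sexes, 140-150 g. Serum K+ measured by flame photometry 1 h after iv dosing. Five rats per dose.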
Data set [7] deals with Mus musculus. Description: Antiarrhythmic activity ( protection against aconitine induced ventricular tachycardia) in anesthetized mouse administered through iv. It is filed as functional. The following applies: Heart. A digest of the protocol: as §2
A short description of data set [8]: The compound was tested for acute toxicity when given intravenously in rat. The following applies: in vivo, iv. It is filed as organism-based. A digest of the protocol:
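Sprague-Dawley rats of both sexes, 120-140 g, dosed intravenously; survivors observed for 1 week. LD50 derived by probit method, confidence limits at p = 0.05.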

Data set [9] has as its system Rattus norvegicus. The experiment in a line: Antiarrhythmic activity ( protection against CaCl2 induced ventricular fibrillation ) in conscious rat administered intravenously. Conditions: Heart, iv. It counts as functional. The method in brief: (§3)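 Sprague-Dawley albino rats, 180-200 g, conscious or urethane-anesthetized (2.8 g/kg sc). Compound given via caudal or portal vein 2 min, or orally 60 min, before rapid iv 8% CaCl2 at 1 mL/kg. Lead II ECG monitored for fibrillation within 10 min. Five to ten rats per dose.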

Data set [10] deals with Mus musculus. Description: Antiarrhythmic activity ( protection against aconitine induced initial arrhythmia ) in anesthetized mouse administered through iv. It counts as functional. Conditions: Heart. The method in brief: as §2
Data set [11] relates to Canis familiaris. The experiment in a line: The compound was tested for antiarrhythmic activity in infarcted conscious dog through iv. It counts as functional. The following applies: Canis lupus familiaris, Heart. The method in brief: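 Beagle dogs of both sexes, 10-14 kg, coronary ligature under pentobarbital (30 mg/kg iv) with artificial ventilation. Next day, dogs without spontaneous arrhythmia get epinephrine 2-10 µg/kg iv (ear vein). Compound then given iv. ECG at 5-180 min, with epinephrine re-challenge at each time. Maximal ectopic beats/min counted before and after each dose, in 2-4 dogs.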

The subject of data set [12] is Rattus norvegicus. Description: Antiarrhythmic activity (protection against CaCl2 induced ventricular fibrillation) in anesthetized rat administered through portal vein (ipv). It counts as functional. The following applies: Heart. The method in brief: as §3
The test system of data set [13] is Rattus norvegicus. Description: The compound was tested for antiarrhythmic activity ( protection against CaCl2 induced ventricular fibrillation ) in anesthetized rat. The following applies: Heart. It is filed as functional. The method in brief:
as §3

Data set [14] is described as follows: The compound was tested for acute toxicity when given intraperitoneally in mouse. The following applies: in vivo, ip. It counts as organism-based. The method in brief:
(§4)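 Albino CF1 mice of both sexes, 18-20 g, dosed intraperitoneally; survivors observed for 1 week; ten mice per dose. LD50 derived by probit method, confidence limits at p = 0.05.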

Data set [15] deals with Mus musculus. The experiment in a line: Antiarrhythmic activity ( protection against aconitine induced initial arrhythmia ) in anesthetized mouse administered perorally. The following applies: Heart, po. It is filed as functional. A digest of the protocol:
as §2

Data set [16] has as its system Rattus norvegicus. Description: Antiarrhythmic activity ( protection against CaCl2 induced ventricular fibrillation ) in conscious rat administered orally (po). It counts as functional. Conditions: Heart. A digest of the protocol:
as §3

The subject of data set [17] is Rattus norvegicus. The experiment in a line: The compound was tested for activity on heart rate in anesthetized rat when induced through femoral vein (iv) at dose of 1 mg/kg. It is filed as functional. The method in brief: as §1
In data set [18] the test system is Rattus norvegicus. The experiment in a line: Antiarrhythmic activity ( protection against CaCl2 induced ventricular fibrillation ) in anesthetized rat administered intravenously. It is filed as functional. The following applies: Heart, iv. A digest of the protocol: as §3
The nature of data set [19]: The compound was tested for acute toxicity when given intraperitoneally in mouse. It counts as organism-based. Conditions: in vivo, ip. A digest of the protocol: as §4

Usually ED50 stands for the dose that gives a 50% effect, or the effect in half of the subjects. A low value points to greater potency. As a reminder, the EC50 is the concentration giving half of the maximal effect. The term EC30 denotes the concentration at which the effect reaches the 30% level. Lower therefore signals greater potency. The term LD50 denotes the dose at which mortality reaches 50%. High values mean a less toxic substance, low ones a more toxic substance.

Turning to `CCN(CC)CCCOc1ccccc1O/C(=C/c1ccccc1)C(C)=O`, the Activity in [1] is 4%; in data set [6] it was -8%; in [17], -6%. For the same compound, the 50% effective dose (ED50) in data set [2] was 83 mg/kg; in [3], 1 mg/kg; in data set [7] it was 4.9 mg/kg; in data set [9], 0.3 mg/kg; in [10] it was 4.3 mg/kg; in data set [11], 1 mg/kg. In addition, the ED50 in data set [12] worked out at 0.6 mg/kg; in [13], 0.18 mg/kg; in [15], 82 mg/kg; in data set [16], 35 mg/kg. The same compound showed an EC50 in data set [4] of 0.0099 µg/mL (≈ 0.0269 µM). In data set [5], this compound gave an EC30 of 0.41 µg/mL (≈ 1.12 µM). The LD50 in data set [8] came out at 11.1 mg/kg; in [14] it was 95 mg/kg.

On to `CC(=O)/C(=C\c1ccccc1)Oc1cc(Cl)ccc1OCCN1CCCCC1`, for which the EC30 in data set [5] came to 3 µg/mL (≈ 7.5 µM). Moreover, it took a dose of 0.9 mg/kg to reach the 50% effect level in data set [18] (ED50). The LD50 in [14] was 185 mg/kg.

In data set [19], `CCN(CC)CCOc1ccccc1OCC(C)O` (stereo unspecified) gave an LD50 of 187 mg/kg. Further, the EC30 in data set [5] was determined as 15 µg/mL (≈ 56.1 µM). In data set [18], this compound yielded an ED50 of 7.1 mg/kg.

For the compound `CCN(CC)CCOc1ccccc1OCC(C)=O`, the LD50 in [19] came out at 125 mg/kg. In [5], the EC30 is 15 µg/mL (≈ 56.5 µM). In addition, it took a dose of 7 mg/kg to reach the 50% effect level in [18] (ED50).

`CC(=O)/C(=C\c1ccccc1)Oc1ccccc1OCCN1CCCC1` yielded an LD50 in data set [19] of 45 mg/kg. The EC30 in [5] worked out at 3 µg/mL (≈ 8.54 µM). Moreover, the 50% effect level in [18] (ED50) was put at a dose of 1 mg/kg.

`CCN(CC)CCOc1ccccc1O/C(=C/c1ccccc1)C(C)O` (stereo unspecified): the EC30 in data set [5] amounted to 1.9 µg/mL (≈ 5.34 µM). Moreover, it took a dose of 1.5 mg/kg to reach the 50% effect level in [18] (ED50). The compound also returned an LD50 in data set [14] of 110 mg/kg.

For `CCN(CC)CCOc1ccccc1O/C(=C/c1ccccc1)C(=O)c1ccccc1`, in data set [19], the LD50 was found to be 125 mg/kg. It took 2.8 µg/mL (≈ 6.74 µM) to reach the 30% level in [5] (EC30).

As for `CC(=O)/C(=C\c1ccccc1)Oc1ccccc1OCCCN(C(C)C)C(C)C`, the EC30 in [5] worked out at 0.32 µg/mL (≈ 0.809 µM). The LD50 amounted to 11.4 mg/kg in data set [8] and 60 mg/kg in data set [14]. This compound also registered an ED50 in data set [18] of 0.1 mg/kg.

Turning to `CC(=O)/C(=C\c1ccccc1)Oc1ccc(OCC(O)CNC(C)(C)C)cc1` (stereo unspecified), the EC30 in [5] came out at 2.8 µg/mL (≈ 7.3 µM). The ED50 in data set [18] was 3.5 mg/kg.

Turning to `CC(=O)/C(=C\c1ccccc1)Oc1ccccc1OCCCN(C)C`, the EC30 in data set [5] was 3 µg/mL (≈ 8.84 µM). Further, the LD50 amounted to 13.5 mg/kg in [8] and 110 mg/kg in [14].

In turn, `CC(=O)/C(=C\c1ccccc1)Oc1ccccc1OCCCN1CCN(C)CC1` came in with an EC30 in [5] of 1.3 µg/mL (≈ 3.3 µM). Also, the figures for the median lethal dose (LD50) in data set [8] and in data set [14] were 23.9 mg/kg and 125 mg/kg, respectively.

For `CC(=O)/C(=C\c1ccccc1)Oc1ccccc1OCCN1CCOCC1`, in data set [5], the concentration for an effect of 30% (EC30) came out at 6 µg/mL (≈ 16.3 µM). Also, the LD50 in [8] is 30 mg/kg; in data set [14], 180 mg/kg. Besides, it took a dose of 5 mg/kg to reach the 50% effect level in data set [18] (ED50).

In [5], `CC(=O)/C(=C\c1ccccc1)Oc1ccccc1OCC(C)N(C)C` (stereo unspecified) returned an EC30 of 2 µg/mL (≈ 5.89 µM). This compound yielded an ED50 in [18] of 0.9 mg/kg. Moreover, in data set [14], the LD50 turned out to be 45 mg/kg.

In [5], `CC(=O)/C(=C\c1ccccc1)Oc1ccccc1OCCCNC(C)(C)C` gave an EC30 of 2.3 µg/mL (≈ 6.26 µM). The LD50 in [8] was found to be 12.5 mg/kg; in [14] it was 63 mg/kg.
